Measurements reported in article PMC5143172 (Leukemia, 2016).
Blank lines part the entries; values can stand above or below the molecule they belong to.

Assays:
XPO1 [1] = target: T1, XPO1 (Saccharomyces cerevisiae, UniProt P30822, DEL377-413/T539C); assay: Pull-down inhibition assay of XPO1 with immobilized NESs; assay type: biochemical; conditions: 10uM inhibitor
In short: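 Purified recombinant yeast XPO1 (2 μM) was pre-incubated with RanGTP (10 μM) and 10 μM inhibitor for varying times at 4°C. The mixture was rotated with immobilized GST-PKI NES for 1 h. After extensive washing, bound protein was resolved by SDS-PAGE and stained with Coomassie Blue.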

XPO1 [2] = target: T2, XPO1 (Homo sapiens, UniProt O14980); assay: XPO1 total protein in primary CLL cells; assay type: cell-based; conditions: 0.5 μM
In short: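 Freshly isolated patient CLL cells were treated with DMSO or 0.5 μM compound and harvested at 2, 4, 8 and 18 h (N=3). Cells were lysed in RIPA buffer, resolved by SDS-PAGE and immunoblotted for XPO1. Signal was detected by chemiluminescence and quantified by densitometry.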

IkB = assay: Nuclear retention of IkB in CLL cells; assay type: cell-based, Human; conditions: 0.5 μM
In short: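 Treated primary CLL cells were fractionated into nuclear extracts with a commercial kit. Proteins were resolved by SDS-PAGE and probed with anti-IκB antibodies. Bands were detected by chemiluminescence and quantified by densitometry.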

MV4-11 = MV4-11 xenograft mouse model of AML; assay type: in vivo, NSG mice; conditions: day 21
primary AML samples = assay: Proliferation assay; assay type: cell-based; conditions: Homo sapiens
In short: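 Primary AML cells came from blood or frozen bone marrow of three newly diagnosed, untreated patients, collected under informed consent. Viability was measured by WST-1 assay after treatment with the test compound.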

[3] = test system: Eμ-TCL1 leukemic splenocytes; assay: Eμ-TCL1-C57BL/6 transplant mouse model of CLL; assay type: in vivo, C57BL/6 mice
In short: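 CD19+CD5+ splenocytes (1×10^7) from an Eμ-TCL1 donor with active leukemia (>10% CD45+CD5+CD19+ in blood) and splenomegaly were injected into C57BL/6 mice by tail vein. At onset (≥10% CD45+CD5+CD19+), mice were randomized to oral gavage with vehicle (0.5% methylcellulose/1% Tween80), test compound 15 mg/kg daily or twice weekly, or ibrutinib 20 mg/kg. Blood flow cytometry was done weekly and spleen volume measured at euthanasia. Kaplan-Meier/log-rank, mixed-effects model, ANOVA (log-transformed, Dunnett).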

XPO1 [4] = target: T1, XPO1; assay: Reversibility of inhibitor conjugation to XPO1; assay type: biochemical; conditions: 10uM inhibitor; dialysis or DTT, 24 hours
In short: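 XPO1 was incubated in triplicate with 10 μM inhibitor, then dialysed or treated with DTT. It was then used in a binding assay with RanGTP and immobilized GST-MVM NES, with bound proteins resolved by SDS-PAGE and Coomassie staining. XPO1 band intensities were quantified and expressed as percentage of DMSO-treated controls.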

XPO1 [5] = target: T2, XPO1; assay: XPO1 degradation by SINE compound treatment in HT1080 cells; assay type: cell-based; conditions: 25-1000 nM, 18 hours
primary CLL cells [6] = assay: Cytotoxicity in primary CLL cells by MTS; assay type: cell-based, Human; conditions: 48h (24h in Supplementary Figure 6)
primary CLL cells [7] = assay: Apoptosis of primary CLL cells by annexin-V/PI in FBS or human serum; assay type: cell-based; conditions: 10% fetal bovine serum or human serum, 24h
ABC-DLBCL cell lines = assay: Proliferation of ABC-DLBCL cell lines by MTS; assay type: cell-based
GC-DLBCL cell lines = assay: Proliferation of GC-DLBCL cell lines by MTS; assay type: cell-based
Brain penetration, mouse = assay type: in vivo
Brain penetration, rat = assay type: in vivo
[8] = Brain penetration, monkey; assay type: in vivo
[9] = Plasma accumulation after repetitive dosing; assay type: in vivo; conditions: data not shown
p53 = assay: Confocal microscopy of p53 localization in MV4-11; assay type: cell-based; conditions: MV4-11, confocal microscopy
In short: (§1)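 About 200,000 cells were cytospun onto slides, then fixed, permeabilized, blocked and immunostained for p53 (MV4-11) or NPM1 (OCI-AML3). DNA was counterstained with DAPI, and subcellular localization was imaged by confocal microscopy using merged channels.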

NPM1 = assay: Confocal microscopy of NPM1 localization in OCI-AML3; assay type: cell-based
In short: as §1

T2 sequence (O14980 whole entry): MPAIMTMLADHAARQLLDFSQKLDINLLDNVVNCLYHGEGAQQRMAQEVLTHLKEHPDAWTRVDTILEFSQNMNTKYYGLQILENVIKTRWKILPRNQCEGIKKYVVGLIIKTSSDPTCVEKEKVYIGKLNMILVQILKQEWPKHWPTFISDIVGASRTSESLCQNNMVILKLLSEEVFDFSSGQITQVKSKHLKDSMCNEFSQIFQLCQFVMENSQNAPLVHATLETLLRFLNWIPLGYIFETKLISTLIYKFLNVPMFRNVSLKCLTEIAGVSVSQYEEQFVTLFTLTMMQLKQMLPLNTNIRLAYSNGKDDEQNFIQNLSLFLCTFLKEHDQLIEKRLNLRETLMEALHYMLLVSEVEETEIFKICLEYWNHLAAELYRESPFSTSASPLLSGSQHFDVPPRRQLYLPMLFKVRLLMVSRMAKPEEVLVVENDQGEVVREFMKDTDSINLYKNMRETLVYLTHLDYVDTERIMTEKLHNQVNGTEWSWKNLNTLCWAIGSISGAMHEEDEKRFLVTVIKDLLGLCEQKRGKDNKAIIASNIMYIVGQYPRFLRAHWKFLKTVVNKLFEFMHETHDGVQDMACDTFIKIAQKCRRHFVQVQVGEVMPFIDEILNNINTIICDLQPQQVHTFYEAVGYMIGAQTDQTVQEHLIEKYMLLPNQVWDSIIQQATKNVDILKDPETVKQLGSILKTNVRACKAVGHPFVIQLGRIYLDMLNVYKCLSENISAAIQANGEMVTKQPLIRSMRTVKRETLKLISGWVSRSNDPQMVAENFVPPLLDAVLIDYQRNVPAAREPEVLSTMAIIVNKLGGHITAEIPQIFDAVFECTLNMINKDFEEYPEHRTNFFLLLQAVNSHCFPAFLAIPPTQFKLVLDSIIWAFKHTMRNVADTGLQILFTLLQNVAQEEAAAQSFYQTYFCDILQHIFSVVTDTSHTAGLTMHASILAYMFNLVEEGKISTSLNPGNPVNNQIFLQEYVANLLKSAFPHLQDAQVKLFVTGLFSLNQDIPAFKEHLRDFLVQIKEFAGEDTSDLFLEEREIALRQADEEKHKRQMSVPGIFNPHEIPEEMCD

- Incubation time with XPO1 to completely inhibit XPO1 binding to PKI NES (XPO1 [1]): 60 min
- Time post-treatment at which XPO1 total protein was decreased (XPO1 [2]): ≤ 4 h
Compound: O=C(/C=C\n1cnc(-c2cc(C(F)(F)F)cc(C(F)(F)F)c2)n1)NNc1cnccn1 [KPT-330, selinexor, reference compound]
- Time of treatment to nuclear retention of IkB (IkB): ≤ 8 h
- White blood cell count (WBC) vs vehicle (MV4-11; 20 mg/kg 2x/week): significantly reduced WBC
- IC50 (primary AML samples): 100 nM

Compound: C=CC(=O)N1CCC[C@@H](n2nc(-c3ccc(Oc4ccccc4)cc3)c3c(N)ncnc32)C1 [ibrutinib, reference compound]
- Median OS ([3]; Fig.4D cohort, ibrutinib 20 mg/kg daily, vehicle 20 days): 26 days

- Incubation time with XPO1 to completely inhibit XPO1 binding to PKI NES (XPO1 [1]): 60 min
- Reversibility of conjugation to XPO1 (XPO1 [4]): slowly reversible manner
- Time post-treatment at which XPO1 total protein was decreased (XPO1 [2]): ≤ 4 h
- Mean Concentration at 2h post dose Brain (Brain penetration, mouse; Mouse, po 5 mg/kg): 105 ng·h/g
- Mean Concentration at 2h post dose Plasma (Brain penetration, mouse; Mouse, po 5 mg/kg): 550 ng·h/mL
- Kp at 2 h (Brain penetration, mouse; mouse, brain/plasma, po, 5 mg/kg): 0.19
- Mean Concentration at 2h post dose Brain (Brain penetration, rat; Rat, po 5 mg/kg): 70 ng·h/g
- Mean Concentration at 2h post dose Plasma (Brain penetration, rat; Rat, po 5 mg/kg): 320 ng·h/mL
- Kp at 2 h (Brain penetration, rat; rat, brain/plasma, po, 5 mg/kg): 0.22
- Mean Concentration at 2h post dose Brain ([8]; Monkey, po 10 mg/kg): <32 ng·h/g
- Mean Concentration at 2h post dose Plasma ([8]; Monkey, po 10 mg/kg): 1310 ng·h/mL
- Kp at 2 h ([8]; monkey, brain/plasma, po, 10 mg/kg): < 0.02
Compound: NC(=O)/C(=C/n1cnc(-c2cc(C(F)(F)F)cc(C(F)(F)F)c2)n1)c1cncnc1 [KPT-8602]
- XPO1 degradation (XPO1 [5]): induces XPO1 degradation in HT1080 cells in a dose-dependent manner
- Killing of primary CLL cells vs vehicle (primary CLL cells [6]): induced dose-dependent killing of primary CLL cells
- Apoptosis of CLL cells in FBS and HS (primary CLL cells [7]): effective in inducing apoptosis of CLL cells in both FBS and HS
- Time of treatment to nuclear retention of IkB (IkB): ≤ 8 h
- Proliferation of ABC-DLBCL cell lines (ABC-DLBCL cell lines): inhibited proliferation
- Proliferation of GC-DLBCL cell lines (GC-DLBCL cell lines): inhibited proliferation
- Accumulation in plasma after repetitive dosing [9]: does not accumulate in plasma after repetitive dosing
- Median OS ([3]; Fig.4A cohort, 15 mg/kg daily, oral gavage, vehicle 33 days): 70 days
- Percentage of CD5+ B-cells in peripheral blood vs vehicle or KPT-8602 2x/week ([3]; Fig.4B, 15 mg/kg daily, three weeks post-treatment, p<0.001): significantly lower
- Spleen size at study removal vs all other groups ([3]; Fig.4C, 15 mg/kg daily, p<0.001): significantly smaller
- Spleen size vs vehicle or ibrutinib alone ([3]; Fig.4F cohort, KPT-8602 15 mg/kg daily, p<0.001): significantly smaller
- Change in body weight ([3]; daily treatment, after 28 days): did not cause a significant change in body weight
- White blood cell count (WBC) vs vehicle (MV4-11; 15 mg/kg daily and x2/week): significantly reduced WBC
- IC50 (primary AML samples): 300 nM
- Accumulation of p53 in the nucleus (p53): significant accumulation
- Accumulation of NPM1 in the nucleus (NPM1): significant accumulation
